From the EternaBench riboswitch data

Test system: MS2 coat protein
Assay: apparent Kd, MS2 coat protein; higher = weaker binding; RNA-MaP array; FMN 200 µM where present
Procedure, shortened: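 The titrant was SNAP-549-labelled MS2 coat protein, run from 0.7 or 1.5 nM in doubling steps to 3 µM. It was applied to designs transcribed by stalled E. coli RNA polymerase on Illumina sequencing-chip clusters, without ligand first and then with constant ligand, in 100 mM Tris-HCl pH 7.5, 80 mM KCl, 4 mM MgCl2, BSA, DTT, yeast tRNA and Tween-20. The apparent Kd is the median of filtered per-cluster binding-curve fits, with green signal normalised to red-channel RNA signal and control-cluster median Fmax.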

[1] = designed as: OFF switch for flavin mononucleotide, no ligand
[2] = ligand present: flavin mononucleotide, designed as: OFF switch for flavin mononucleotide
[3] = designed as: ON switch for flavin mononucleotide, no ligand
[4] = ligand present: flavin mononucleotide, designed as: ON switch for flavin mononucleotide

Sequence | apparent Kd [1] [nM] | apparent Kd [2] [nM] | apparent Kd [3] [nM] | apparent Kd [4] [nM]
AUAAUGUGAGGAUAUCAGUCGUACAGCUUCGGCUGUACGACUGAGAAGGCACAUGAGGAUCACCCAUGUGGUCA | 499 | 84.2 |  | 
GGGCAUAAUACAUGAGGAUCACCCAUGUCAGAAAGGGUAAUCAGAAGGUACUAUUAGAGAAAGAGUAAGGAUAUGAAUAUGCCC |  |  | 973 | 103
UUGGACGUCGUAGGAUAUGUAGGAUAUUCCUACAUGAGGAUCACCCAUGUUGACAUGGAUGAAGGACAGAAGGACGAUGUCCAU |  |  | 276 | 357
AAUUGGAACUAAGGAUAUCUGUAUUUUGUUGAAACAUGAGGAUCACCCAUGUUCAUGAAAUUAUAGGAGAAGGUAGAUCCAUAA |  |  | 5 | 4.6
UUGUACAUAGGAUAUAGUUGUUUGUACAUGAGGAUCACCCAUGUUAUGUAUCUUUUGCUUCUAGAAGGAUGUUCUU | 38.7 | 27.7 |  | 
ACGUUAAAAGGAUAUACAUGAGGAUCACCCAUGUUGUUCGAACUGGUAAACCCUCUAUGUAGAAGGUUUGGCAC | 23.5 | 50.1 |  | 
UAUAUAUAGGCAGGAUAUACAUGAAUAUAUAUGAUGUAGUAUGAUGUAACAUGAGGAUCACCCAUGUAGAAGGGCCAAUAUAUA | 48 | 152 |  | 
AAAAAACAUGAGGAUCACCCAUGUGAGGAUAUGCGAAAAAAAAAAAAAAAAAAAAAAAGUAGAAGGCACAAAAA | 48.5 | 173 |  | 
UUACUAUCACAGAAGGGUGGAUAGUAUAUAGACGCAGGAUAUGUGACAUGAGGAUCACCCAUGUUUCACCGGCAUGAGGAUCAA | 11.4 | 15.3 |  | 
UGUCGGAGCAGAGGAUAUUACAUGAGGAUCACCCAUGUAUGAACCAAUAGCUGGAAACAGUAAUGUAAGAAGGCUGCUCCGACA | 7.33 | 76.2 |  | 
CACUCACAUGAGGAUCACCCAUGUCCUAGCAGGUCAGGAUAUAGCUCGGAUGCGUUGAGGCUAGAAGGGACAGGUU |  |  | 116 | 68.5
AAUUGGAUGCAGAAGGCAUGGACGACUCGUCACAUUAACAUGAGGAUCACCCAUGUAAAAUAACAUGAGGAUAUGCAUCCUAAA |  |  | 9.81 | 6.15
UCGAAACAGACAGGAUAUGCAGGGAGGUGCCGGUACAUGAGGAUCACCCAUGUAGAAGGGUCUCGAGUUGAACUUCAGUCAAAG | 9.61 | 19.5 |  | 
GUAUUUAGAUAAGGAUAUAAGUCUAUGACAUGAGGAUCACCCAUGUGUGUCUUAGAAGGUAUUUGGGUAAUAUUGUUACAGUAA |  |  |  | 16.2
UUAUACAUUCGAGGAUAUCGGAGAGAAAUCAUUCGAGAAGGCGAUUCAUGAUGUAUUAUCCUGGACAUGAGGAUCACCCAUGUA |  |  | 79.7 | 68.5
UGUCGGAGCAGAGGAUAUUACAUGAGGAUCACCCAUGUAUGAACCAAUAGCUGGAAACAGCAAUGUAAGAAGGCUGUUCCGACA | 11.9 | 134 |  | 
UCAUUGGUUGUGAGGAUAUCGGUGUGAUGGAUUGUCGAGAAGGCACAUGAGGAUCACCCAUGUUUGUUUGGGCU | 577 | 449 |  | 
UGUAUAUAGGCAGGAUAUACAUGAAUAUAUAUGAUGUAGUAUGAUGUAACAUGAGGAUCACCCAUGUAGAAGGGCCAGUGUAUA | 73.8 | 144 |  | 
UCUGCCGCCGUGAGGAUAUGCCCAAACAAACGCGGGCAGAAGGCACAUGAGGAUCACCCAUGUCCCGCGGUUUU | 19.6 | 36.3 |  | 
CCGAAUGUCACAGGAUAUGGUCCGGGCACGCGACCAGAAGGGUGAUCUUACAUGAGGAUCACCCAUGUAUAGGCGUUAGGCUAC |  |  | 32.9 | 442
GAGUUACAUGAGGAUCACCCAUGUUGUUUUGGAUAAGGAUAUAUGGUAGGAAGAGGAAUGAUAGAAGGUAUUAGGG |  |  | 29.9 | 28.3
AUAUGAUAGAUAGGAUAUACAUUGGAUUUAUAAGUAGAAGGAUCAAGUGGGAAUUAUACAUGAGGAUCACCCAUGUUUUUGGAU |  |  | 63.9 | 43.9
GGUCGUCAAGUCAGGAUAUCGUAUAGUAGAUAUAACGAGAAGGGACAUGAGGAUCACCCAUGUCGUCUCAUCAG | 19 | 29 |  | 
GGGUACAUGGGAGGAUAUGGGAUGAUAACAUGAGGAUCACCCAUGUUAAAGAUGCCGAGAGGCAACUAGAAGGCCCAUGUACCG |  |  | 440 | 59.2
UCAGGCUUCGAGAAGGACAUGAGGAUCACCCAUGUGCGUGUGAAGCAGCCGUGAGGCUGCAUCAUGUAGGAUAUCGGAGUCUGA | 75.6 | 459 |  | 
AAAUGCCUGUCGAUGCUCGACAUGAGGAUCACCCAUGUACAGCAGGAUAUGCGGAACUAACUCGUGCAGAAGGGCUGUACCUAA | 102 | 144 |  | 
ACAUGAUAUGUAGGAUAUCACAUUAAUUGUUUUAUAAUUGUAAUUUGGAUUUGAGAAGGACAUUUACAUGAGGAUCACCCAUGU | 15.9 | 12.1 |  | 
UUACCCUCAGUAAGGAUAUCUUUAUCUGCUGAUUUAGAGAAGGUACAUGAGGAUCACCCAUGUGCGAUUGGGCA | 80.3 | 501 |  | 

Sequence | apparent Kd [1] [nM] | apparent Kd [2] [nM] | apparent Kd [3] [nM] | apparent Kd [4] [nM]
UUCGGGAACUCUAUGGGCCGCUACAUGAGGAUCACCCAUGUGCAGGAUAUAGGUGUCACUACCGCCUAGAAGGGCACAGAAAGA | 41.4 | 58.6 |  | 
GAUUGAGAGCAGGAUAUCAUAGAAAUGUAUGAAUGAGAAGGGCUCACAUGAGGAUCACCCAUGUGGUCCUAGAU | 27.2 | 171 |  | 
ACAGGCUUCGAGAAGGACAUGAGGAUCACCCAUGUGCGUGUGAAGCAGCCGUGAGGCUGCAUCAUGUAGGAUAUCGGAGUCUGU | 63.8 | 374 |  | 
AAGUAGGUAGGAUAUACAUGGAUAUACAUUCAUGUGGACCUACAUGAGGAUCACCCAUGUAGAAGGACCUAAUA | 43.2 | 41.6 |  | 
AACACGAGAGGUGUUGUCUAACCACAUGAGGAUCACCCAUGUAAGGAUAUCGCGGCUAUCGGCAUCGAGAAGGUACAGGGAGCA | 16.2 | 31.4 |  | 
UGGUACUAGGGAGGAUAUGGGAAGAUACAUGAGGAUCACCCAUGUUUAAGAAUGCCGGGAGGCAACUAGAAGGCCCUAGUACCU |  |  | 478 | 21.2
GUCAGCUCGUGAGGAUAUACAACACUUCUUCGGCAGUGUAUUAAGAUCACAUGAGGAUCACCCAUGUAGAAGGCACGAGCUGAU | 14.1 | 231 |  | 
GCAGCUAAUAUUAUACAUGAGGAUCACCCAUGUUACAUGAGUAAGGAUAUUGAUGAUUAUAUAAACAAGAAGGUACGAAGCUGC |  |  | 14.9 | 7.85
ACAUGAGGAUCACCCAUGUUAUCCGGGACUUCAAUUGUUUCUAGAAGGCUGUUUGCUUGUUAGUCAGAGGAUAUAGAAUCAAAU | 10.2 | 10.1 |  | 
CCUGGCACAUAGAAGGGUACAUGGCCUCUGCUACAUGAGGAUCACCCAUGUGCAGGAUAUGUGUGCCAGACUAUGCCGGUGUAA | 20.2 | 16.1 |  | 
CGCGAACAUGAGGAUCACCCAUGUGGGUGGAACGUAGGAUAUACGUAGGUCUUUAAUACAGUAGAAGGACGUUCGC |  |  | 264 | 118
UCCCGGGUGCAGAAGGGAUAGGCCUAUUUUCGUGGUAUCCAAACCUUACAUGAGGAUCACCCAUGUCAGGAUAUGCCCACGGGA | 4.47 | 4.96 |  | 
AAGUCUGUACGAGGAUAUCAGUUGUAUCUAGAUUCAACAUGAGGAUCACCCAUGUUGCAAUAGGGUGAGAAGGCGUGUGGGCAA |  |  | 101 | 25.3
GGAGGGCCUCGAGGAUAUCGCUGCGGUCGUCUGACAUGAGGAUCACCCAUGUGAGAAGGCGAGGCUACUGACUAUGCCCGUUAU | 27.9 | 275 |  | 
ACAUGCAAGUAGAAGGACGGAUAUUUUGAUAACGUAGGAUAUACAGAAUCAUAUCCACAUGAUAACAUGAGGAUCACCCAUGUA | 11.8 | 12.4 |  | 
AAAAAACAUGAGGAUCACCCAUGUGAGGAUAUGCGAAAAAAAAAAAAAAAAAAAAAAAGCAGAAGGCACAAAAA | 43.9 | 60.8 |  | 
AAUAUGUUGCAGAAGGUUAUAUUUAUAACGUUCCUCAUGACAUGAGGAUCACCCAUGUAAUUGUUGAAGGAUAUGCAAUAUAUU | 5.41 | 5.62 |  | 
AAUAAACUCACAGGAUAUAGCAUAGUCGGCGUGAACUUAAUGGCGACUAUGCUAGAAGGGUGACCACAUGAGGAUCACCCAUGU |  |  | 710 | 149
UAACCGCAGCAGAAGGGACGUCGGGUGGACUAGUCAGGAUAUGCAUGCCGGCAUAGACAUGAGGAUCACCCAUGUACGAGUGGC |  |  | 347 | 87.5
AUCCGACAUGAGGAUCACCCAUGUCAGGAUAUGGACUGACAUCGAAAGGAUGGCAGAACCAGAAGGGACUGGGC | 29.9 | 56.2 |  | 
AAAAAGGCAGGAUAUACAAAAAAAUUUUUAAAAAAAAAAAAACAUGAGGAUCACCCAUGUAGAAGGGCCAAAAA | 54.2 | 51.7 |  | 
UUAAAUCAUGUAGGAUAUGCAUGGCGAAGCUACGCAGAAGGACAUGAGGAUCACCCAUGUUCUGGCGUCUGAGUACAGAUGCAA | 20.3 | 48.8 |  | 
CUACAUGAGGAUCACCCAUGUGCACACCGGAUCGGCGUGCGCAGAAGGGCCAUGGAGAAAGCCAGGCAGGAUAUGCAAAGGGCU |  |  | 396 | 189
AGGAUUGUGCUAGGAUAUCCAGGUUUGCAACAAGGAGAAGGAGCACAUGAGGAUCACCCAUGUUCUCAAAGGCCAUGGCAAUAA | 23.4 | 84.2 |  | 
GGAUUACGAGGAUAUCGAUUUUAGUACAUGAGGAUCACCCAUGUUGUCCAGGUCUCGUUUCGAGAAGGCGUGAUUC | 65.1 | 48.7 |  | 
UUCAUGUGAGGAUAUGCGGCGGCAGGUGGGCCUGUCGCUGAGCAGAAGGCACAUGAGGAUCACCCAUGUGCUCC | 34.3 | 59.7 |  | 
AAUUGGAUGCAGAAGGCAUGGACGACUCGUCAAAUUAACAUGAGGAUCACCCAUGUCAAAAGACAUGAGGAUAUGCAUCCUAAA |  |  | 189 | 12.6
